# Assay results published in PMC4530630 (Molecular cell, 2015).
# Legend:
# A549 cells = test: Cyto-ID autophagy dye imaging in A549 cells; format: cell-based, human; details: 5 μM 6965 for 2 hours, then 4 μM AZD8055 for 24 hours
# In short: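 A549 cells were pretreated with or without test compound (5 μM) for 2 hours, then exposed to the catalytic mTOR inhibitor AZD8055 (4 μM) for 24 hours. Autophagic vacuoles were stained with the Cyto-ID autophagy detection kit and nuclei with DAPI. Read-out was immunofluorescence imaging.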
# [1] = test system: A549 human lung cancer cells; test: PE-AnnexinV FACS apoptosis in A549 cells; format: cell-based
# In short: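 A549 human lung cancer cells received AZD8055 (1 μM) or DMSO together with increasing doses of test compound for 72 hours. Cells were then collected, stained with PE-AnnexinV and quantified by FACS. Read-out was the percentage of AnnexinV-positive cells, taken as cells actively undergoing apoptosis.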
# [2] = test system: panel of 456 purified human kinases; test: DiscoveRx KINOMEscan competition-binding assay; details: tested at 10 μM
# [3] = test system: endogenous FAK, AMPK, mTOR, Akt, or Erk signaling; test: immunoblot of endogenous growth pathway signaling in wild-type MEFs; format: cell-based, mouse; details: 10 μM
# In short: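 Wild-type and Ulk1/Ulk2 double-knockout MEFs were given fresh DMEM with 10% FBS containing 1 μM INK128, 1 μM AZD8055 or DMSO, or EBSS starvation medium, with or without 10 μM test compound. Endogenous signaling was assessed by immunoblotting. Endogenous ULK1 activity was monitored with a phospho-specific antibody to Atg13 Ser318.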
# [4] = test system: PC3 human prostate cells stably expressing GFP-LC3; test: GFP-LC3 puncta high-throughput microscopy in PC3 cells; format: cell-based; details: 1 μM for 4 hours, control siRNA cells
# In short: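 GFP-LC3 PC3 cells were used for a focused RNAi screen of kinases. 48 hours after siRNA transfection, cells received 1 μM of the catalytic mTOR inhibitors AZD8055 or INK128 for 4 hours. GFP-LC3 puncta were then imaged, with nuclei counterstained by DAPI. Results were reported as mean puncta number with standard deviation for each siRNA and drug treatment.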
number of kinases inhibited >95% [2],Compound,effect on AZD8055-induced autophagy (Cyto-ID dye accumulation) (A549 cells),"apoptotic (AnnexinV-positive) cells ([1]; 5 μM 6965 in the absence of AZD8055, 72 hours) [%]","effect on endogenous FAK, AMPK, mTOR, Akt, or Erk signaling [3]",induction in GFP-LC3 puncta formation [4] [fold],"apoptotic (AnnexinV-positive) cells ([1]; AZD8055 (1 μM) alone, 72 hours) [%]"
10 out of 456,CNC(=O)c1ccccc1Oc1nc(Nc2cc(OC)c(OC)c(OC)c2)ncc1Br [SBI-0206965],strongly suppressed,10,did not impair,–,–
–,CC(C)n1nc(-c2ccc3oc(N)nc3c2)c2c(N)ncnc21 [INK128],–,–,–,2,–
–,"COc1ccc(-c2ccc3c(N4CCOC[C@@H]4C)nc(N4CCOC[C@@H]4C)nc3n2)cc1CO [AZD8055, reference compound]",–,–,–,2,7
